Compounds with a hit are over-represented: about 5% of the library has one in this group of screens.
Mdm2-MdmX inh = human Mdm2/MdmX binding inhibition. inhibition, % at 8 µM. O15151+Q00987. SaOS-2 split-luciferase Mdm2/MdmX complementation, luminescence. hit rate 3% among 330,000;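 active = inhibition of at least 50% at 8 µM in the primary screen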
Target sequence (O15151 whole entry, looked up): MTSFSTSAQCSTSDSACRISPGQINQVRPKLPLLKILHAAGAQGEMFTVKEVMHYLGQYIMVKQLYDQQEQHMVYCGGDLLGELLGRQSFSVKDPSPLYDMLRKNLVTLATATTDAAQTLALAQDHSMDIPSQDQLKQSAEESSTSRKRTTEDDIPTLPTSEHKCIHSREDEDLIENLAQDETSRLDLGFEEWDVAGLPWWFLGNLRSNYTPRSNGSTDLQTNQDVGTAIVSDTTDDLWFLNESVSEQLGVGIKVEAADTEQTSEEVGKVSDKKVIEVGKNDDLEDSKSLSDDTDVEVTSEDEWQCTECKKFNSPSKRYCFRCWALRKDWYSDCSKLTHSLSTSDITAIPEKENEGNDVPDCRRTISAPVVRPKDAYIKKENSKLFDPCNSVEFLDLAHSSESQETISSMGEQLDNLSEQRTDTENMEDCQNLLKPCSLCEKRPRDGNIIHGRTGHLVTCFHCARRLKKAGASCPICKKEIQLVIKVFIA
Target sequence (Q00987 whole entry, looked up): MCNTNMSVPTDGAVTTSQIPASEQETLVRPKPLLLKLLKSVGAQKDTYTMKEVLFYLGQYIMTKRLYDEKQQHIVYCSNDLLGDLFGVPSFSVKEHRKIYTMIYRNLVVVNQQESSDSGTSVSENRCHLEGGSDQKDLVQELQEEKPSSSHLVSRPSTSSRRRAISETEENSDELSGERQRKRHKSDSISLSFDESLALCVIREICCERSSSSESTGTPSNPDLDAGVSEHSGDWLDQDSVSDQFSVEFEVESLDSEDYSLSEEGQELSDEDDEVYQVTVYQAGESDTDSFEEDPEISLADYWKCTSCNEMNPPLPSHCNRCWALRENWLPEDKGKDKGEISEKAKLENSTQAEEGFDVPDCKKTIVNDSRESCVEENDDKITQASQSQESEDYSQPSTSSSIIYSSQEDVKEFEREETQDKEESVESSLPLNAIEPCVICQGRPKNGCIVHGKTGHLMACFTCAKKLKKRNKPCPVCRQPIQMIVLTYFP
UPR CHOP act = activators of apoptotic arm of unfolded protein response (CHOP). CHO-CHOP luciferase reporter, UPR activation, luminescence; percent of tunicamycin response over DMSO baseline. hit rate 0.34% among 330,000. AID 449763. activation, % at 10 µM;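 active = at 10 µM dose, activation of 40% or more, normalized to positive control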
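measured by = luciferase luminescence | assay system = CHO-CHOP cells, stable luciferase reporter of PERK-eIF2a-CHOP signalling | amount = 500 reporter cells seeded per well | timing = 6 h compound exposure at 37 °C after overnight seeding | controls = positive tunicamycin 10 µg/mL, negative DMSO alone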
XBP1 UPR activ = activators of adaptive arm of unfolded protein response (XBP1). CHO-XBP1 luciferase reporter, IRE1-XBP1 UPR activation, luminescence; percent of tunicamycin response, DMSO as zero. activation, % at 20 µM. hit rate 0.33% among 330,000;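 active = versus positive control, 20 µM dose yields 30% or more activation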
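Signal: luciferase luminescence; Assay system: CHO-XBP1 luciferase reporter cells; Amount: one thousand reporter cells per well; Dosing: 20 µM single concentration, DMSO 1%; Benchmarks: high control tunicamycin 10 µg/mL final, low control DMSO vehicle only; Schedule: 6 h compound exposure at 37 °C, 5% CO2; Evaluation: percent activation relative to tunicamycin reference.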
Beta cell apopt = beta cell apoptosis inhibition; INS-1E cytokine-induced death, ATP luminescence, 48 h; percent of positive-control rescue, neutral wells zero; protection from apoptosis, % (concentration not given with the values); hit rate 0.8% among 300,000;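 active = Every replicate reaches about 75%, or at least half do and their mean reaches it too, limit read from the data; inconclusive = At least half of replicates reach the limit but their mean does not; inactive = Under half of replicates reach the limit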;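 also: higher means more ATP so stronger rescue from cytokine killing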
CSC inhib = cancer stem cell inhibition; cancer stem cell-like cells viability, luminescence; inhibition, % at 7.5 µM; hit rate 1.1% among 300,000; AID 2717; in the data active = inhibition above about 75%; inconclusive = no clear call, values can overlap the other calls; tested in HMLE shEcad cells
T cruzi inh = T. cruzi replication inhibition; inhibition, % (concentration not given with the values); hit rate 1.4% among 300,000; AID 1885; T. cruzi beta-gal in NIH3T3, luminescence, 90 h;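 active = mean inhibition across valid replicates above about 55%, limit read from the data; inconclusive = mean below that limit but half or more replicates reach it; inactive = mean below it, under half of replicates reach it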;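 also: signal also drops with host cell toxicity which is not excluded here; higher percent means less beta-gal luminescence so fewer parasites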
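System: mouse NIH/3T3 fibroblasts infected with β-gal-expressing T. cruzi Tulahuen C4 / Input: NIH/3T3 cells, 5,000 per well / Buffer or medium: Low-serum DMEM with 2% FBS / Probe or stimulus: 5000 reporter trypomastigotes per well / Schedule: ≥90 h infection period, 3 h prior cell attachment / Measured by: GalScreen luminescence, 60 min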
A number is an active result; n = inactive; u = inconclusive; x = no result given.

SMILES	Mdm2-MdmX inh	UPR CHOP act	XBP1 UPR activ	Beta cell apopt	CSC inhib	T cruzi inh
O=C(CCn1ccnc1)Nc1ccc2ccccc2c1	n	n	n	n	n	75
COc1ccccc1C(=O)NC(=O)COC(=O)c1cccc(OC(F)F)c1	n	n	n	n	n	n
CCOC(=O)c1sc2ncnc(N3CCN(CC)CC3)c2c1C	n	n	n	n	n	77.2
O=C(NNc1nc(-c2ccc(Br)cc2)cs1)c1ccco1	n	n	n	n	n	n
COc1ccc(C)cc1NC(=O)C(Sc1nnc(Nc2cc(C)ccc2OC)s1)c1ccccc1 (stereo not drawn)	n	n	n	n	n	n
CCN(CC)c1ccc(/C=N/N(c2ccccc2)c2ccccc2)c(O)c1	n	n	n	95	n	n
O=[N+]([O-])c1cccc(-c2cnc3ccccc3n2)c1	n	n	n	n	n	n
CN(C(=S)NC(=O)CCCOc1ccc(Cl)cc1Cl)c1ccccc1	n	n	n	x	x	n
Cc1nn(Cc2ccccc2)c(Cl)c1/C=C/C(=O)OCC(=O)NC(C)C(C)C (stereo not drawn)	n	n	n	n	n	n
C=CCN1C(=O)/C(=C2/Sc3ccc(OC)cc3N2CC)SC1=S	n	n	n	x	n	n
Cc1cccc(NC(=O)COC(=O)C2COc3ccccc3O2)c1C (stereo not drawn)	n	n	n	n	n	x
Cc1[nH]n(C(C)(C)C)c(=O)c1Sc1ccc(Cl)cc1	n	n	n	n	n	61
CCCOc1ccccc1N/C(N)=N/c1nc(C)cc(C)n1	n	n	n	n	n	n
N#Cc1ccc(CN2CCN(C(=O)CNC(=O)Cc3ccccc3)CC2)cc1	n	n	n	x	x	x
Cc1ccc(/C=N/NC(=O)c2ccc3c(c2)OCCO3)s1	n	n	n	n	92	n
CCc1ccc(S(=O)(=O)/N=C2/C=C(Sc3ncn[nH]3)C(=O)c3ccccc32)cc1	x	x	x	127.1	104.0	x
COc1cc(NC(=O)c2cnc(N)s2)cc(C(=O)Nc2cccc(C(F)(F)F)c2)c1	n	n	n	n	n	n
O=C(Cc1ccc(Cl)cc1)c1c[nH]c(C(=O)NCc2cccnc2)c1	n	n	n	106.5	n	n
Cc1ccccc1C(=O)N1CCC(C(=O)NC(C)c2ccc(-n3ccnc3)cc2)CC1 (stereo not drawn)	n	n	n	x	n	n
CCCCn1c2ccc(F)cc2c2nnc(SCCN3CCCCC3)nc21	n	n	n	x	x	59
c1ccc2c(c1)nnn1c3ccccc3nc21	n	n	n	n	n	n
COc1ccc(Nc2nc(NCC3CCCO3)c3ccccc3n2)c(OC)c1 (stereo not drawn)	n	n	n	n	n	68
CC(=O)Nc1sc(N/N=C\c2ccccc2)nc1-c1cccs1	n	n	n	n	n	n
CCC(=O)Nc1nc2ccccc2n1Cc1ccc(Cl)cc1	n	n	n	n	n	62
CCOc1ccc(CN2CCC(n3nccc3NC(=O)c3ccccc3OC)CC2)cc1	n	n	n	n	n	61.7
SMILES	Mdm2-MdmX inh	UPR CHOP act	XBP1 UPR activ	Beta cell apopt	CSC inhib	T cruzi inh
CC(C)(C)C(=O)Nc1ccc(C(=O)N/N=C/c2ccccc2OC(=O)c2ccccc2)cc1	n	n	n	87	n	n
C#CC[N+]1(CC#Cc2ccccc2)CCCCC1	n	n	n	n	n	n
CCN(CC)CCNC(=O)c1ccc(-n2c(C)cc3c2CCCC3=O)cc1	n	n	n	n	n	n
O=C(Nc1cccc(Cl)c1N1CCCC1)c1ccc([N+](=O)[O-])o1	n	n	n	n	100	x
CC(=O)Nc1cccc(NC(=O)CSc2ncc(C(=O)Nc3ccccc3)c(=O)n2C)c1	n	202.5	n	x	n	n
CC(C)c1ccc2oc(-c3cc(N)ccc3O)nc2c1	n	n	n	n	n	60
CCOC(=O)C1CCN(S(=O)(=O)c2cn(C)cn2)CC1	n	n	n	n	n	n
CCCC(=O)Nc1ccc(C(=O)COC(=O)c2cc(C)oc2C)cc1	n	n	n	n	x	x
CCc1nnc(NC(=O)[C@@H](NC(=O)c2cccc(S(=O)(=O)N(CC)CC)c2)C(C)C)s1	n	n	n	n	n	n
CCCc1ccc(-c2cc(NC(=O)CSc3n[nH]c(N)n3)n(-c3ccccc3)n2)cc1	n	n	n	n	91	n
CN(C)c1ccc(-c2cc([C@H]3[C@@H]4C=CCC[C@@]4(C)C(=O)N3Cc3ccccc3)ccc2F)cc1	n	n	n	n	103.7	n
CCOC(=O)c1cnc(C(C)(C)C)[nH]c1=O	n	n	n	n	n	n
COc1cccc(C(=O)NC2CCN(C(=O)N3c4ccccc4Sc4ccccc43)CC2)c1	n	n	n	n	n	69.5
CCOC(=O)N1CCN(S(=O)(=O)N2CCCC(C(=O)NCCc3ccc(OC)c(OC)c3)C2)CC1 (stereo not drawn)	n	n	n	n	n	n
COc1ccc(Cl)cc1NS(=O)(=O)c1cccc(C(=O)NCCCN2CCCC2=O)c1	n	n	n	n	n	n
O=c1cc(-c2ccccc2Cl)oc2ccc([N+](=O)[O-])c(O)c12	n	n	n	n	n	n
CCCOc1cc(N(CC)CC)ccc1/C=C(/C#N)c1nc2ccc(C)cc2[nH]1	n	n	n	n	n	64
O=C(N/N=C/c1cc(Br)ccc1O)c1ccncc1	n	n	n	n	n	n
Cc1ccc(-c2cc([C@H]3[C@@H]4C=CCC[C@@]4(C)C(=O)N3Cc3ccccc3)ccc2F)cc1	n	n	n	n	111.1	n
Oc1ccccc1/C=N/Nc1ccccc1	n	n	n	n	n	n
CC(OC(=O)c1ncc(Cl)c(Cl)c1Cl)C(=O)NC1(C#N)CCCCC1 (stereo not drawn)	n	n	n	n	n	n
Cc1cc(C)c2[nH]c(=O)c(CN(Cc3ccc4c(c3)OCO4)Cc3nnnn3C3CCCC3)cc2c1	n	n	n	n	n	71.2
Cc1ccc(SCc2ccc(C(=O)Nc3cccc([N+](=O)[O-])c3C)cc2)cc1	n	n	n	n	n	60
Cc1ccc(O)c(NC2=C(Cl)C(=O)N(Cc3ccccc3)C2=O)c1	x	x	x	x	x	58
Cc1ccc(N2C(=O)c3ccccc3NC2C(C)Cc2ccc3c(c2)OCO3)cc1 (stereo not drawn)	n	n	n	n	n	55
O=C(N/N=C/c1cc(Br)ccc1OC(=O)c1ccc(Br)cc1)c1ccncc1	n	n	n	92	x	n
CC1CCN(CCCn2c(SCC(=O)Nc3ccccc3Cl)nc3ccccc3c2=O)CC1	n	n	n	n	n	n
